Only a selection was taken, and hits are over-represented in it overall.
Diaphorase act – activates diaphorase or chemically reduces, flagging diaphorase assay artifacts. Diaphorase/resazurin coupled assay, resorufin fluorescence, 16 min; active compounds read high; 1 = vehicle wells, 0 = NADH-free wells. activation factor at 20 µM. actives 0.005% (n = 190,000);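 active = diaphorase activity raised at least twofold by the compound at 20 µM; inactive = activation factor below 2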
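Test system: Clostridium kluyveri diaphorase, purified enzyme; input: enzyme 0.07 U/mL final; buffer or medium: 50 mM HEPES pH 7.4 with 4.542 mM MgCl2, 0.005% Tween 20; also added: 0.114 mM NADH and 0.1 mM resazurin, final amounts; schedule: 16 min enzyme reaction, ambient temperature; technique: fluorescence of resorufin, 544 nm excitation, 590 nm emission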
FLuc act counter – affects firefly luciferase, flagging false hits in luciferase stimulation screens | ATPlite luciferase biochemical, luminescence, 10 min; 0 = ATP-free wells, 1 = DMSO control | activation factor at 10 µM | 200,000 tested, under 10 active | AID 1027;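 active = luciferase activation factor, scaled between plate controls, of at least 2 with compound at 10 µM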
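System: Luciferase/luciferin detection reagent, cell-free biochemical luciferase assay | Medium: PBS buffer for ATP | Dosing: Test compounds dosed from 2 mM stocks in 100% DMSO | Timing: 10 min at ambient temperature | Signal: Luminescence measurement of luciferase light output | Evaluation: Luciferase activation, seen as luminescence increase over controls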
FLuc inhib CS – inhibits firefly luciferase, flagging false hits in luciferase inhibition screens; P08659; AID 1006; ATPLite firefly luciferase biochemical luminescence, 10 min; actives 1.5% (n = 200,000); inhibition, % at 10 µM;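 active = inhibition above about 50% when tested at 10 µM, limit read from the data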
ABCB6 inh 2 – blocks the human ABCB6 transporter. K562-ABCB6 porphyrin accumulation, flow cytometry, 1 h; active compounds read low. fluorescence ratio to DMSO, % at 10 µM. actives 0.19% (n = 360,000);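 active = fluorescence ratio to DMSO below 75%, the collection mean minus 3 SD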;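 note: signal is porphyrin accumulated inside mitochondria; 100% equals median channel fluorescence of DMSO control wells; lower ratio means ABCB6 inhibition with less porphyrin fluorescence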
ABCG2 block – blocks JC-1 efflux by human ABCG2 transporter; Q9UNQ0; IgMXP3 cells, flow cytometry; inhibition, % at 6.6 µM; actives 0.1% (n = 190,000); AID 1325;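 active = inhibition above 80%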;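 note: 0% = DMSO and 100% = nicardipine control wells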
Target sequence (Q9UNQ0 whole entry, looked up): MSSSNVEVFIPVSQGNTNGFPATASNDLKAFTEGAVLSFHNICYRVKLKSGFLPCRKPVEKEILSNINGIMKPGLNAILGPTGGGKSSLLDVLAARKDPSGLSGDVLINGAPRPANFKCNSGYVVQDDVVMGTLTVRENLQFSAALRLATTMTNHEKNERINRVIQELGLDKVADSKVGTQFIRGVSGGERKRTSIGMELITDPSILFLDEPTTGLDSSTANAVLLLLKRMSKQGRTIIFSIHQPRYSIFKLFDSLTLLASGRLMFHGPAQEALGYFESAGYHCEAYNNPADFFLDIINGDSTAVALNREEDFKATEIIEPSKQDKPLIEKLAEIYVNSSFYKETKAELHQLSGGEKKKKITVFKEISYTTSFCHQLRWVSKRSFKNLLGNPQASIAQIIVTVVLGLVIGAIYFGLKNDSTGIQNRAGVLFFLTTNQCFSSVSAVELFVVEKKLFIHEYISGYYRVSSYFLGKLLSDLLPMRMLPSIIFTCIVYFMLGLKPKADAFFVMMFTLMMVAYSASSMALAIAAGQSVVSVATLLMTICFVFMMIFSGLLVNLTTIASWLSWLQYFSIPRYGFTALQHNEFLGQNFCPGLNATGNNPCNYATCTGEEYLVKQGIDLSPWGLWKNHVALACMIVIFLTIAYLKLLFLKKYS
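test system = two drug-resistant human cell lines, ABCG2 and ABCB1 | amount = 3 million cells/mL final, two lines in 1:1 ratio | reagent = JC-1 transporter substrate | doses = one concentration, 6.6 µM final | incubation = 10 min at 25 °C | signal = flow cytometric JC-1 green MFI at 530 nm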
ABCB1 block – human ABCB1 inhibition, ABCG2 as counter-screen; CCRF-Adr cells, JC-1 efflux, flow cytometry; actives 0.067% (n = 190,000); P08183; inhibition, % at 6.6 µM; AID 1326; in the data active = inhibition above about 40%;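 note: 0% = vehicle and 100% = reference inhibitor; higher value means more JC-1 retained so stronger ABCB1 efflux block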
ABCB6 blocker 1 – blocks the human ABCB6 transporter. shares compounds with ABCB6 inh 2. K562-ABCB6 porphyrin accumulation, flow cytometry, 1 h; active compounds read low. ratio response (% of DMSO), % at 10 µM. 700 tested, under 10 active;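 active = repeat-averaged ratio response below 75% of DMSO, the collection mean minus 3 SD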;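 note: median porphyrin fluorescence at 575 nm with 488 nm excitation from mitochondria; lower ratio means less porphyrin signal so ABCB6 inhibition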
* marks the source's active call; other numbers are inactive results; i = inactive; x = no result shown.

SMILES	Diaphorase act	FLuc act counter	FLuc inhib CS	ABCB6 inh 2	ABCG2 block	ABCB1 block	ABCB6 blocker 1
CN(C)c1ccc(/C=N/NC(=O)CN2CCCCC2)cc1Br	x	x	x	97	x	x	x
Cc1cccc(NC(=O)c2c(C)nc3ccccn23)c1	0.8	1	5	99	4	1	x
O=C(CSc1ncnc2ccccc12)NCc1ccco1	0.9	1.1	-10	100	35	1	x
CCOC(=O)C1CCN(S(=O)(=O)c2ccc(NC(=O)OC)cc2)CC1	0.9	1.1	-9	109	6	2	98
O=c1c2ccccc2c(-c2ccccc2)nn1-c1cc(Cl)ccc1[N+](=O)[O-]	0.8	1	-2	73*	18	0	100
O=c1c2c3c(sc2n2cnnc2n1CCc1ccccc1)CCCC3	0.9	1	-2	66*	29	3	101
COc1ccc(C)cc1NC(=O)COC(=O)c1c(C)nn(-c2ccccc2)c1C	x	x	x	93	x	x	x
CC(C)N1CCN(Cc2cc3ccccc3[nH]2)CC1CCO (centres undefined)	x	x	x	96	x	x	x
Cc1cc(C)c(C#N)c(SCc2nnc(-c3ccccc3)o2)n1	0.9	1	-1	91	8	1	x
CCN1CCN(C(=O)c2ccc3c(=O)n(Cc4ccccc4OC)c(=S)[nH]c3c2)CC1	0.8	1	-4	69*	0	0	102
CCOc1ccc(C(=O)NC(C)CCc2ccccc2)cc1 (centres undefined)	x	x	x	102	x	x	x
COC(=O)c1ccc(N2C(c3cc(OC)cc(OC)c3)=Cc3ccc(-c4cccnc4)cc3C2CC(=O)C2CC2)cc1 (centres undefined)	x	x	x	103	x	x	x
CCN1CCN(CC(O)COC(c2ccccc2)c2ccccc2C)CC1 (centres undefined)	x	x	x	97	x	x	x
Cc1cc(C)cc(-c2nnc(SCC(=O)NCC3CCCO3)o2)c1 (centres undefined)	x	x	x	98	x	x	x
O=C(Nc1ccc(Cl)c(Cl)c1)c1ccc2c(c1)OCO2	x	x	x	96	x	x	x
COc1cc(C)c(CN2CCN(c3ncccn3)CC2)cc1C	x	x	x	16*	x	x	97
O=C1Nc2ccccc2C1=Nc1ccccc1-c1ccccc1	x	x	x	96	x	x	x
CCOC(=O)C[C@H]1c2ccccc2S(=O)(=O)N1c1cccc(OC)c1	x	x	x	99	x	x	x
O=C(NNC(=O)c1ccc(-n2cncn2)c([N+](=O)[O-])c1)c1cccc(Cl)c1	x	x	x	105	x	x	x
CCN1/C(=C/c2ccc3cc(C)cc(C)c3[n+]2CC)Sc2cc(C)ccc21	1.4	1	2	i	22	3	x
CC1(C(=O)NS(=O)(=O)c2cccs2)CCN1C(=O)C1(c2ccc(Cl)cc2)CCC1 (centres undefined)	x	x	x	95	x	x	100
CC(Cc1ccccc1)NC(=O)CCCN1C(=O)c2ccccc2C1=O (centres undefined)	x	x	x	97	x	x	x
CC(Sc1nnc(-c2ccncc2)n1C)C(=O)Nc1ccc(N2CCOCC2)cc1 (centres undefined)	x	x	x	69*	x	x	100
Cc1ccc2nc(-c3ccc(N)cc3)sc2c1	x	x	x	92	x	x	x
O=C(Nc1cccc(Cl)c1)NC1CCN(C2CCCCC2)C1 (centres undefined)	x	x	x	47*	x	x	100
SMILES	Diaphorase act	FLuc act counter	FLuc inhib CS	ABCB6 inh 2	ABCG2 block	ABCB1 block	ABCB6 blocker 1
CC(=O)CN1C(=O)NC(c2ccccc2)(c2ccccc2)C1=O	x	x	x	46*	x	x	104
C[C@H]1CN([C@@H](C)CO)C(=O)CCCn2nncc2CO[C@H]1CN(C)C(=O)Nc1cccc2ccccc12	x	x	x	98	x	x	x
O=C(Nc1cccc(NC(=O)c2ccco2)c1)c1ccc2c(c1)OCCO2	0.8	0.7	28	99	3	1	x
Cc1ccc(CN(C)C(=O)c2ccccc2Oc2ccccc2)o1	0.8	1	-4	67*	2	0	98
CCN(CC)S(=O)(=O)c1cccc(-n2c(O)c(C=Nc3ccccc3C(=O)O)c3ccccc3c2=O)c1	x	x	x	74*	x	x	83
CCN(CC(=O)Nc1c(F)cccc1F)C(=O)c1ccc(C#N)cc1	x	x	x	70*	x	x	99
COc1ccc(-n2c(COc3ccccc3)nnc2SCc2ccc(C#N)cc2)cc1	0.8	1	-4	51*	9	3	99
CSc1ccc(-c2cccc3nncn23)cc1	x	x	x	65*	x	x	98
O=C(CCCc1ccccc1)Nc1ccnn1C1CCN(Cc2ccc(CO)o2)CC1	x	x	x	97	x	x	x
COCc1cc(C)nc(SCC(=O)N2CCC(C)CC2)c1C#N	0.9	1	-3	58*	5	1	102
O=C(Nc1ccon1)c1cc2c(s1)CCCCCC2	0.9	0.8	19	90	5	0	x
CCC(CC)c1nnc(NC(=O)c2cc([N+](=O)[O-])ccc2N2CCOCC2)s1	x	x	x	100	x	x	x
CCOC(=O)N1CCN(C(=O)C[C@@H]2C[C@@]3(C(=O)OCC)CCC=C3N(Cc3ccccc3)C2=O)CC1	x	x	x	96	x	x	x
Clc1ccc(/C=N/NC2=Nc3cccc4cccc2c34)cc1	0.9	0.7	28	115	-7	-1	x
Cc1cc(NC(=O)c2c(F)cccc2F)n(-c2nc3ccccc3[nH]2)n1	0.9	1	-4	71*	5	1	95
CC(Oc1ccc2c3c(c(=O)oc2c1)CCCC3)C(=O)NCc1cccnc1 (centres undefined)	x	x	x	58*	x	x	101
CCc1cc(-c2nnn(CCC3COCCO3)c2C(C)(C)O)ccc1-c1cn(CCc2c[nH]c3ccccc23)nn1 (centres undefined)	x	x	x	103	x	x	x
O=C1NC(=O)C(=Cc2ccccc2)N1	x	x	x	99	x	x	x
O=C(NCc1ccccc1Cl)[C@@H]1CCCN1S(=O)(=O)c1ccc(Cl)cc1	x	x	x	95	x	x	x
COc1ccccc1Cn1nnc2c(=O)[nH]c(C3CCN(C(=O)c4ccc(C)cc4)CC3)nc21	0.8	1.1	-7	112	1	0	100
O=C(NCc1ccccc1)c1nc(S(=O)(=O)Cc2ccccc2)ncc1Cl	x	x	x	102	x	x	x
CCOc1ccc(N2C(=O)Cc3ccccc3C2=O)cc1	x	x	x	73*	x	x	102
COc1ccc(S(=O)(=O)Nc2c(NC3CCCCC3)c3ccccc3oc2=O)cc1	x	x	x	71*	x	x	98

Compound activity: PubChem, several laboratories
